Screens: PubChem BioAssay, several laboratories
CYP2C19 inh – human CYP2C19 inhibition; P33261; CYP2C19 Supersomes, luciferin-H EGE luminescence, 30 min; inhibition, % at 5 µM; hit rate 21% among 96,000;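 active = CYP2C19 inhibition above a set limit at 5 µM in the primary screen, cut at about 50% in these data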
HIV Rev-RRE inh – inhibitors of HIV-1 Rev-RRE RNA interaction; Rev peptide-RRE RNA binding, FRET; P05866; inhibition, % at 8 µM; hit rate 0.79% among 97,000;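 active = inhibition above the screen-wide mean plus 3 SD, cut at about 35% in these data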
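Probe or stimulus: fluorescein-Rev peptide as binding partner; assay system: Cy5-tagged RRE RNA duplex with fluorescein-tagged Rev peptide; timing: 5 min compound–RNA preincubation, then 15 min with peptide, 25 °C; medium: HEPES pH 7.5 buffer with KCl, MgCl2, NaCl and EDTA; signal: fluorescein-to-Cy5 FRET, 480 nm excitation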
CYP2C19 act – increases human CYP2C19 enzyme activity | AID 1025 | P33261 | recombinant CYP2C19, luciferin-H EGE luminescence; hits give high values; 0 = fully inhibited enzyme, 1 = untreated enzyme | activation factor at 5 µM | 96,000 tested, under 10 active;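 active = activation factor of at least 2 at 5 µM in the primary screen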
Cav3 T inh – human Cav3.2 channel inhibition, primary screen | Cav3.2-expressing cells, Fluo-4 calcium fluorescence FDSS; hits give low values | B-score at 10 µM | hit rate 4% among 100,000;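 active = single-dose well whose peak fluorescence ratio is a statistical outlier from its plate by either plate-standardised score or position-corrected B-score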
Target sequence (O95180 whole entry, looked up): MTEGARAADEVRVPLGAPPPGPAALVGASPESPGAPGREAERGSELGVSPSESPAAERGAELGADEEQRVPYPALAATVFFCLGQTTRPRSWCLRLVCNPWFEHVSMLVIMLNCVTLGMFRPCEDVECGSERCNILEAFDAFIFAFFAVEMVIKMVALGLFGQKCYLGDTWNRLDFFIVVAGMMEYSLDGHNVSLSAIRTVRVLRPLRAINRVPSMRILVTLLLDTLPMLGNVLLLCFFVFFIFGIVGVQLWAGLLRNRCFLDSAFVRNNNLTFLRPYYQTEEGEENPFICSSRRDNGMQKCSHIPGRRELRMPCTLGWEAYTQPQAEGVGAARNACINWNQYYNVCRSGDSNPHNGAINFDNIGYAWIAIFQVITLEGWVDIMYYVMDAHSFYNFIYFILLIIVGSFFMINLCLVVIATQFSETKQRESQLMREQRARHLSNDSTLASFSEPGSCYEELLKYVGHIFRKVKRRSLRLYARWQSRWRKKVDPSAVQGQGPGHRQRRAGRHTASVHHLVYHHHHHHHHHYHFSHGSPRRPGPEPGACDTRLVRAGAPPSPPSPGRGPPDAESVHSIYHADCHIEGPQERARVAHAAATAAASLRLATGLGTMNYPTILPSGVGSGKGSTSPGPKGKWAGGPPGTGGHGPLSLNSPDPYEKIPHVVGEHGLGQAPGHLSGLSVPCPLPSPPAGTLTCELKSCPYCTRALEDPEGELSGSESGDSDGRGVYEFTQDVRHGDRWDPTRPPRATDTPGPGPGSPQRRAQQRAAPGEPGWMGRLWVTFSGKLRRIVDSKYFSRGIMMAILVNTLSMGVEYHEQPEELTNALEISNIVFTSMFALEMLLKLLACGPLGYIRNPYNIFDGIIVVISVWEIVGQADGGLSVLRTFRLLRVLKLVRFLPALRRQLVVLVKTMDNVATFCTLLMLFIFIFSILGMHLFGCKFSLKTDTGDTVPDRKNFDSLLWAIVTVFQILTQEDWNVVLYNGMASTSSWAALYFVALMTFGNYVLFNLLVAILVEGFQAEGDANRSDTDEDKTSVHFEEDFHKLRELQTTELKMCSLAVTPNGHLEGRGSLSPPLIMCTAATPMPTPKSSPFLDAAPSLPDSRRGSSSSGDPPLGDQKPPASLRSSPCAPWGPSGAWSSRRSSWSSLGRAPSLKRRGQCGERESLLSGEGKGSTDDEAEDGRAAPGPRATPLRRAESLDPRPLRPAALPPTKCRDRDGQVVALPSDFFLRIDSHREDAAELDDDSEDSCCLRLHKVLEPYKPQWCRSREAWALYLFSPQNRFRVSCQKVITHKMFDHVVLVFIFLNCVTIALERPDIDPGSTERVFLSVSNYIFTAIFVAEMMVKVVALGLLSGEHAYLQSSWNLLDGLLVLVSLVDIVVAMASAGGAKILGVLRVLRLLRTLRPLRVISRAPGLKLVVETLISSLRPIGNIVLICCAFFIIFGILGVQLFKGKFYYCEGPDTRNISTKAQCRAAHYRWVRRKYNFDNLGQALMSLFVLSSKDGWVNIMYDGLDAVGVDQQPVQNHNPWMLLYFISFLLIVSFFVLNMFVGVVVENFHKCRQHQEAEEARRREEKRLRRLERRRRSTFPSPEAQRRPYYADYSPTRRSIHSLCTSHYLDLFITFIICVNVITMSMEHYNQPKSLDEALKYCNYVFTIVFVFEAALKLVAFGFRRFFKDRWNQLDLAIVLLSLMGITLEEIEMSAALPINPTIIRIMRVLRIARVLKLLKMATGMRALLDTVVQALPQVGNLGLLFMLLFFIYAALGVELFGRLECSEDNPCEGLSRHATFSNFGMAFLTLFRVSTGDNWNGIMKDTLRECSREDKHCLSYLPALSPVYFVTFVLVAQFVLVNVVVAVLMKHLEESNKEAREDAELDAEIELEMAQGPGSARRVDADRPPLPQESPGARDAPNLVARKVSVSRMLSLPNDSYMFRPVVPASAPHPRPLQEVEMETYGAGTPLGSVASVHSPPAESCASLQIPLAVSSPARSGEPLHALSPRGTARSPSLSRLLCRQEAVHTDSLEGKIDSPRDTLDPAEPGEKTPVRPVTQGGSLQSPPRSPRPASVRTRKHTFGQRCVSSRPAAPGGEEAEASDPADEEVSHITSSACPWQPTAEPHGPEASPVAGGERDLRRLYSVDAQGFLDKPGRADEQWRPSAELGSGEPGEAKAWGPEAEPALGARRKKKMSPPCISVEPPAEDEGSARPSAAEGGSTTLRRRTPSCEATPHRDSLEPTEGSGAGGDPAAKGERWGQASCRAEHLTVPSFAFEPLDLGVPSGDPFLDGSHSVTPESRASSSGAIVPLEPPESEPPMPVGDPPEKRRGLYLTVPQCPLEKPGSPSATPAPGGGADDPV
CYP2C9 inhib – blocks human cytochrome P450 2C9; P11712; CYP2C9 Supersomes, luciferin-H conversion, luminescence; hit rate 20% among 96,000; inhibition, % at 5 µM;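 active = blocking of liver enzyme CYP2C9 beyond about 50% at 5 µM, limit read from the data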
CYP2C9 activ – CYP2C9 (human) activation. recombinant CYP2C9, luciferin-H conversion, luminescence; hits give high values; factor 1 = untreated enzyme, 0 = blocked. activation factor at 5 µM. hit rate 1.4% among 96,000. P11712;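 active = activation factor of 2 or more for CYP2C9 at a 5 µM dose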
Numbers stand for hits; . = inactive; / = no result shown. Only some compounds are listed: those with a hit (about 27% of all), similar ones and a draw of the others.

SMILES	CYP2C19 inh	HIV Rev-RRE inh	CYP2C19 act	Cav3 T inh	CYP2C9 inhib	CYP2C9 activ
COC(=O)c1c(N)c(C#N)c2n1CCCCC2	76	.	.	.	.	.
COc1ccc(OC)c(NC(=O)C2CCN(c3nc(C)cc(C)n3)CC2)c1	.	.	.	.	.	.
COC(=O)c1ccc(CSc2ncnc3ccccc23)o1	70	.	.	.	.	.
O=S(=O)(c1ccc(Br)s1)N1CCN(c2ccccc2)CC1	.	.	.	.	.	.
CCOC(=O)Cn1c(S(=O)(=O)Cc2ccccc2Cl)nc(-c2ccccc2)c1-c1ccccc1	.	.	.	-7.3	.	.
COC(=O)c1sccc1NC(=O)CSc1cc(Cl)ccc1Cl	.	.	.	/	.	.
Cc1ccc(-c2nnc3sc(C4COc5ccccc5O4)nn23)cc1 (configuration not stated)	.	/	.	.	.	.
CCOC(=O)N1CCC(N2C(=O)c3ccccc3C2Nc2ccc(C)cc2)CC1 (configuration not stated)	.	.	.	.	.	.
CCn1c(Cc2ccccc2)nnc1SCC(=O)Nc1nc2ccccc2s1	.	.	.	.	.	.
Cc1cccc(Cn2c(N3CCc4ccccc4C3)nc3c2c(=O)[nH]c(=O)n3C)c1	.	.	.	.	.	.
COc1ccc(S(=O)(=O)N(Cc2nc3ccccc3c(=O)[nH]2)C2CCCC2)cc1	85	.	.	.	94	.
O=C(Nc1ccc(Cl)cc1Cl)C1=Cc2ccccc2OC1	.	.	.	.	.	.
CC1=C(CC/C(C)=N/NC(N)=S)C(C)(C)CCC1	/	.	/	.	/	/
Cc1nn(CC#N)c(=O)n1-c1ccccc1F	.	.	.	.	.	.
Cc1ccc(CNC(=O)C2CCCN(S(=O)(=O)c3cnc[nH]3)C2)cc1 (configuration not stated)	96.4	.	.	.	67.0	.
CCc1ccc(/C=C/C(=O)c2cc(Br)ccc(=O)c2O)cc1	.	.	.	.	.	.
O=C(Cn1nc(C(F)(F)F)c2c1CCC2)NCc1ccc(Cl)cc1	/	.	/	-4.5	/	/
CCN(CC(=O)N1CCN(C)CC1)S(=O)(=O)c1ccc(Cl)cc1	.	.	.	.	.	.
CCn1c(SCC(=O)c2ccc(Cl)cc2)nnc1-c1cccs1	70	.	.	.	.	.
COCc1nnc(SCC(=O)NCc2ccccc2)n1-c1ccccc1	.	.	.	.	.	.
CC1Cc2ccccc2N1c1nc(C2CC2)nc2c1nnn2Cc1ccccc1 (configuration not stated)	/	.	/	.	/	/
CCOC(=O)C1=C(c2ccccc2)N=C2SCC(=O)N2C1c1ccc(OCC)c(OCC)c1 (configuration not stated)	.	.	.	.	.	.
OC(COc1ccc2c(c1)CCC2)Cn1cnc2ccccc21 (configuration not stated)	.	.	.	.	.	.
CCOc1cc(C)c(C(C)C)cc1S(=O)(=O)n1ccc(C)n1	54.2	.	.	/	.	.
C=CCN(CC=C)C(=O)C(=O)c1cc(C)n(-c2ccc([N+](=O)[O-])cc2)c1C	98	.	.	/	.	.
SMILES	CYP2C19 inh	HIV Rev-RRE inh	CYP2C19 act	Cav3 T inh	CYP2C9 inhib	CYP2C9 activ
Cc1ccc(-n2nnc3c(SCC(=O)N4CCN(c5ccccc5)CC4)ncnc32)cc1	/	.	/	/	/	/
Cc1nc2scc(-c3ccc(Cl)cc3)c2c(=O)o1	.	.	.	.	.	.
CCc1ccc(NC(=O)COn2nnc3ccc(S(=O)(=O)N(C)C)cc32)cc1	82	.	.	.	82	.
O=C(CCc1nc2ccccc2[nH]c1=O)OCC(=O)N1CCc2ccccc21	.	.	.	.	.	.
C#CCn1c(S(=O)(=O)Cc2ccccc2Cl)nc(-c2ccccc2)c1-c1ccccc1	.	.	.	-7.2	.	.
Cn1ncc(Cl)c1C(=O)Nc1cc(C(F)(F)F)ccc1F	/	.	/	.	/	/
CCn1c(=O)c(=O)n(CC)c2cc(S(=O)(=O)Nc3cccc(OC)c3)ccc21	.	.	.	.	86.7	.
Cc1ccc(-c2noc(CN(C(=O)C(c3ccccc3)c3ccccc3)C(C)C)n2)cc1	.	.	.	-8.5	66	.
CON(c1nc(Cl)nc(N(C)C)n1)S(=O)(=O)c1ccccc1Cl	69.4	.	.	.	.	.
CC(c1ccco1)N(C(=O)Nc1ccc(Cl)cc1)c1ccccn1 (configuration not stated)	85	.	.	.	56	.
